ChEMBL document CHEMBL3414531, “Design, synthesis and biological evaluation of quinazoline derivatives as anti-trypanosomatid and anti-plasmodial agents” (Eur J Med Chem, 2015)
pIC50: −log10 of the molar value. The source made the active and inactive calls. The calls are words filed in the database; no cut-off is given here.

Experiments:
Trypanosoma cruzi [1] = assay: Antimicrobial activity against bloodstream trypomastigote stage of Trypanosoma cruzi NINOA after 24 hrs by Brener method; format: functional
Trypanosoma cruzi [2] = assay: Antimicrobial activity against bloodstream trypomastigote stage of Trypanosoma cruzi INC-5 after 24 hrs by Brener method; format: functional; settings: INC-5, 24 h
Leishmania mexicana [3] = assay: Antimicrobial activity against Leishmania mexicana MHOM/BZ/61/M379 after 24 hrs by haemocytometry; format: functional; settings: MHOM/BZ/61/M379, 24 h
[4] = Cytotoxicity against African green monkey Vero cells after 24 hrs by MTT assay; format: cell-based; settings: chlorocebus sabaeus
In short: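 Confluent Vero cells were trypsinized and resuspended in MEM with 10% FBS, seeded in 96-well plates and held 24 h at 37 °C, 5% CO2. Compounds at various concentrations were added (DMSO control) for 24 h. MTT was added for 2 h, then SDS-HCl overnight at 24 °C. A540 was read and viability taken relative to control cells. Triplicate; CC50 derived.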

Plasmodium berghei [5] = assay: Antiplasmodial activity against Plasmodium berghei infected in CD1 mouse assessed as reduction in parasitemia at 50 mg/kg, po administered for 4 days measured on day 4 relative to vehicle-treated control; format: functional; design: scale not given: the % may be the effect or the level left
In short: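 P. berghei ANKA was passaged ip (0.2 mL saline-diluted blood) through groups of female CD1 mice until infection stabilized. Four-day suppression test: oral 50 mg/kg every 24 h on days 0–4 post-inoculation (n = 5, in duplicate). Vehicle control was 0.2 mL gum arabic orally. Parasitemia was read from tail blood on day 4 and inhibition calculated against the control group. Survival time was also recorded.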

Plasmodium berghei [6] = assay: Antiplasmodial activity against Plasmodium berghei infected in CD1 mouse assessed as survival time at 50 mg/kg, po administered for 4 days measured on day 4 relative to vehicle-treated control; format: functional
In short: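 P. berghei ANKA was passaged by ip injection of 0.2 mL saline-diluted blood from donor mice at about 30% parasitaemia until the infection was stable. In a 4-day suppression test, mice received 50 mg/kg orally every 24 h on days 0–4 post-inoculation (n = 5, in duplicate), with 0.2 mL Arabic gum orally as control. Survival time was recorded against untreated mice, and mice without parasitaemia on day 30 counted as cured.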

[7] = Antioxidant activity assessed as inhibition of ABTS free radical scavenging activity after 10 mins by spectrophotometry relative to control; format: physicochemical
In short: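 ABTS (7 mM) and potassium persulfate (2.45 mM), final concentrations in water, mixed and kept in the dark at room temperature for 16 h to form ABTS radical cation. Diluted in water to A734 of 1.00. Compounds or Trolox standards added (final 0–20). Absorbance read 10 min after mixing. IC50 is 50% radical scavenging, relative uncertainty under five percent.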

Leishmania mexicana [8] = settings: MHOM/BZ/61/M379
Leishmania mexicana [9] = assay: Inhibition of DHFR in promastigote stage of Leishmania mexicana at 3 to 8 uM after 24 hrs in presence of folinic acid/folic acid/ferulic acid
In short: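 L. mexicana MHOM/BZ/61/M379 promastigotes, 10^6 in log phase, were incubated with folinic acid, folic acid or ferulic acid at 20, 40, 60, 80 or 100. Cells were washed, resuspended in PBS and held 1 h at room temperature, then pelleted and resuspended in culture medium in 24-well plates. Compound was added and plates incubated 24 h. Percentage of living parasites was determined.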

Compound	LC50 (Trypanosoma cruzi [1])	LC50 (Trypanosoma cruzi [2])	LC50 (Leishmania mexicana [3])	CC50 at 24 h [4]	Activity (Plasmodium berghei [5])	Survival (Plasmodium berghei [6])	pIC50 [7]	LC50 (Leishmania mexicana [8])	inhibition (Leishmania mexicana [9])
Nc1nc(N)c2cc(N(Cc3ccc(OC(F)(F)F)cc3)Cc3ccc(OC(F)(F)F)cc3)ccc2n1	35 µM	29.2 µM	4.93 µM	> 200 µM	21%	14 days	4.47	–	–
COc1ccc(CNc2ccc3nc(N)nc(N)c3c2)cc1	32.7 µM	155 µM	14.6 µM	147 µM	98.5%	18 days	5.24	–	–
Nc1nc(N)c2cc(NCc3ccc4c(c3)OCCO4)ccc2n1	66.5 µM	72.5 µM	22.4 µM	> 200 µM	44.2%	11 days	5.20	–	–
O=C1O[C@H]([C@@H](O)CO)C(O)=C1O [ASCORBIC ACID]	–	–	–	–	–	–	4.95	–	–
MEGLUMINE ANTIMONATE	–	–	–	–	–	–	–	183 µM	–
VITAMIN E	–	–	–	–	–	–	4.83	–	–
CCN(CC)CCCC(C)Nc1ccnc2cc(Cl)ccc12 (stereo not drawn) [CHLOROQUINE]	–	–	–	–	100%	>23 days	–	–	–
COc1ccc(CN(Cc2ccc(OC)cc2)c2ccc3nc(N)nc(N)c3c2)cc1	62.6 µM	46.5 µM	23.1 µM	> 200 µM	0%	7 days	3.94	–	–
CCN(Cc1ccc(OC(F)(F)F)cc1)c1ccc2nc(N)nc(N)c2c1	6.28 µM	43.8 µM	3.06 µM	> 200 µM	100%	>23 days	5.13	–	Active
Nc1ccc2nc(N)nc(N)c2c1 [QUINAZOLINE-2,4,6-TRIAMINE]	–	–	–	–	–	–	5.17	–	–
Nc1nc(N)c2cc(NCc3ccc(OC(F)(F)F)cc3)ccc2n1	20.6 µM	46.1 µM	8.08 µM	182 µM	99.9%	17 days	5.32	–	Active
CN(C)CCCOc1ccc(CNc2ccc3nc(N)nc(N)c3c2)cc1	288 µM	184 µM	65.4 µM	> 200 µM	53.2%	12 days	5.20	–	–
COc1ccc(CNc2ccc3nc(NC(C)=O)nc(NC(C)=O)c3c2)cc1	197 µM	509 µM	250 µM	156 µM	89.3%	6 days	5.15	–	–
O=C(Cn1ccnc1[N+](=O)[O-])NCc1ccccc1 [BENZNIDAZOLE]	780 µM	690 µM	–	–	–	–	–	–	–
CCc1nc(N)nc(N)c1-c1ccc(Cl)cc1 [PYRIMETHAMINE]	–	–	–	122 µM	100%	>23 days	–	–	–
Cc1c(C)c2c(c(C)c1O)CCC(C)(C(=O)O)O2 (stereo not drawn) [TROLOX]	–	–	–	–	–	–	4.96	–	–
CC1CS(=O)(=O)CCN1/N=C/c1ccc([N+](=O)[O-])o1 (stereo not drawn) [NIFURTIMOX]	–	–	–	163 µM	–	–	–	–	–
COc1ccc(CN(Cc2ccc(OC(F)(F)F)cc2)c2ccc3nc(N)nc(N)c3c2)cc1	17.8 µM	40.7 µM	8 µM	> 200 µM	95.2%	21 days	4.61	–	–
